Experimental data: ChEMBL document CHEMBL1949537, “Structure-activity studies on the anti-proliferation activity of ajoene analogues in WHCO1 oesophageal cancer cells” (Eur J Med Chem, 2012)
The source made the active and inactive calls. No cut-off for these calls is given here.

Assays:
WHCO1 [1] = assay: Growth inhibition of human WHCO1 cells at 34 uM after 6 days by Roche xCelligence method; assay type: functional, cell-based
Procedure, shortened: (§1)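 Real-time impedance (xCelligence) of WHCO1 cells seeded at 5000/well. Compound added 24 h after plating in 0.1% DMSO at 34, 100 or 113 µM; DMSO-only controls. Growth then tracked continuously for a further six days. Each curve is the average of three replicates.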

[2] = Induction of cell cycle arrest in human WHCO1 cells assessed as S phase cells at 10 uM after 16 hrs by flow cytometry (reference value: 45.3 +/- 1.9%); assay type: functional
[3] = Induction of cell cycle arrest in human WHCO1 cells assessed as G2/M phase cells at 10 uM after 16 hrs by flow cytometry (reference value: 25.5 +/- 3.7%); assay type: functional
[4] = Antiproliferative activity against human WHCO1 cells after 48 hrs by MTT assay; assay type: functional, cell-based; conditions: WHCO1, 48 h
Procedure, shortened: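 WHCO1 cells (oesophageal SCC line) kept in DMEM with 10% FBS, no antibiotics, 37 °C, 5% CO2. Seeded 2 × 10^3 cells/well, dosed next day at 0.5–200 µM in 0.1% DMSO final; DMSO-only controls. After 48 h, MTT added for 4 h, then SLS/HCl overnight, A595 read. IC50 from variable-slope sigmoidal fit; mean ± SD of three independent determinations.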

[5] = Induction of cell cycle arrest in human WHCO1 cells assessed as G0/G1 phase cells at 10 uM after 16 hrs by flow cytometry (reference value: 29.2 +/- 5.2%); assay type: functional
WHCO1 [6] = assay: Growth inhibition of human WHCO1 cells at 10 uM up to 2 days by Roche xCelligence method; assay type: functional, cell-based; conditions: in the assay text read “up to 5 days” for “up to 2 days”
Procedure, shortened: (§2)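 xCelligence impedance monitoring of WHCO1 growth: 2500 cells/well, treated 24 h after plating with 10 µM compound in 0.1% DMSO. DMSO-only controls. Growth followed continuously as impedance; the system records for up to seven days.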

WHCO1 [7] = assay: Induction of apoptosis in human WHCO1 cells at 10 uM after 16 hrs by Roche cell death ELISA method; assay type: functional, cell-based
Procedure, shortened: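 Quadruplicate wells of 5 × 10^3 WHCO1 cells dosed next day at 10 µM in 0.1% DMSO for 16 h; DMSO-only controls. Cytoplasmic fraction assayed for histone-associated DNA fragments by sandwich ELISA (anti-histone-biotin/anti-DNA-POD, 2 h at room temperature, ABTS 15 min). Absorbance read at 405 and 495 nm.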

WHCO1 [8] = assay: Growth inhibition of human WHCO1 cells at 113 uM after 6 days by Roche xCelligence method; assay type: functional, cell-based; procedure, shortened: as §1
WHCO1 [9] = assay: Growth inhibition of human WHCO1 cells at 100 uM after 6 days by Roche xCelligence method; assay type: functional, cell-based; procedure, shortened: as §1
[10] = Induction of apoptosis in human WHCO1 cells assessed as caspase 3 activation using Ac-DEVD-AFC as substrate at 25 uM after 24 hrs by fluorimetry relative to control; assay type: functional
Procedure, shortened: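 WHCO1 cells (1.8 × 10^6) seeded in triplicate and dosed next day at 25 µM with 0.1% DMSO for 24 h. Controls received medium or 0.1% DMSO. Lysates captured on anti-caspase-3 coated wells for 1 h at 37 °C, then fluorogenic substrate added. Fluorescence (ex 390/em 505 nm) read at 0 and 120 min at 37 °C; activity is the ΔFU.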

WHCO1 [11] = assay: Growth inhibition of human WHCO1 cells at 10 uM up to 5 days by Roche xCelligence method; assay type: functional, cell-based; procedure, shortened: as §2
[12] = Ratio of Z-ajeone IC50 to compound IC50 for human WHCO1 cells; assay type: functional

Structure (SMILES)	IC50 [4] [µM]	also measured
COc1ccc(CS/C=C\C[S+]([O-])Cc2ccc(OC)cc2)cc1 (stereo not drawn)	> 200	growth inhibition (GI) (WHCO1 [1]): inactive; Activity [2]: 63.1%; Activity [3]: 17.4%; Activity [5]: 19.5%
C=CCSS/C=C\C[S+]([O-])CCC (stereo not drawn)	23	
C=CCSS/C=C\C[S+]([O-])CCCOCc1ccc(OC)cc1 (stereo not drawn)	21	
C=CCSS/C=C/C[S+]([O-])CCCN1C(=O)c2ccccc2C1=O (stereo not drawn)	68	
CCC[S+]([O-])C/C=C/SSC (stereo not drawn)	28	
C=CCSSC=CC[S+]([O-])Cc1ccc(OC)cc1 (mixture of isomers)	7.4	
C=CCSS/C=C\C[S+]([O-])CC=C (stereo not drawn) [(Z)-Ajoene]	25	growth inhibition (GI) (WHCO1 [6]): inactive
C=CCSSC=CC[S+]([O-])C(C)(C)C (mixture of isomers)	23	
COc1ccc(CSCC=CSSCc2ccc(OC)cc2)cc1	0.7	growth inhibition (GI) (WHCO1 [1]): Active; Activity [2]: 15.9%; Activity (WHCO1 [7]): Active; Activity [3]: 74.4%; Activity [5]: 9.73%
COc1ccc(CSCCCSSCc2ccc(OC)cc2)cc1	> 200	growth inhibition (GI) (WHCO1 [8]): inactive
COc1ccc(CSSC=CC[S+]([O-])Cc2ccc(OC)cc2)cc1 (stereo not drawn)	2.1	Activity [2]: 13.5%; growth inhibition (GI) (WHCO1 [9]): Active; Activity (WHCO1 [7]): Active; Activity [3]: 78.6%; fold change (FC) [10]: 3; growth inhibition (GI) (WHCO1 [11]): Active; Activity [5]: 8.03%; Ratio IC50 [12]: 12
COc1ccc(C[S+]([O-])CC=CSSCc2ccccc2)cc1 (mixture of isomers)	3.1	
C=CCSS/C=C/C[S+]([O-])CCCO (stereo not drawn)	27	
COc1ccc(CSC=CCSCc2ccc(OC)cc2)cc1	> 200	growth inhibition (GI) (WHCO1 [8]): inactive
CCCSS/C=C/C[S+]([O-])CCC (stereo not drawn)	24	
CCCSS/C=C\C[S+]([O-])CCC (stereo not drawn)	18	
COc1ccc(CSSCCC[S+]([O-])Cc2ccc(OC)cc2)cc1 (stereo not drawn)	16	growth inhibition (GI) (WHCO1 [1]): Active
C=CCSSC=CC[S+]([O-])Cc1ccccc1 (mixture of isomers)	8.9	
COc1ccc(CS/C=C/C[S+]([O-])Cc2ccc(OC)cc2)cc1 (stereo not drawn)	> 200	growth inhibition (GI) (WHCO1 [1]): inactive; Activity [2]: 67%; Activity [3]: 11.4%; Activity [5]: 21.5%
O=c1[nH]cc(F)c(=O)[nH]1 [FLUOROURACIL]	7.9	
C=CCSS/C=C\C[S+]([O-])CCCN1C(=O)c2ccccc2C1=O (stereo not drawn)	33	
C=CCSS/C=C/C[S+]([O-])CC=C (stereo not drawn) [AJOENE]	39	growth inhibition (GI) (WHCO1 [6]): inactive
C=CCSS/C=C/C[S+]([O-])CCC (stereo not drawn)	37	
CCC[S+]([O-])C/C=C\SSC (stereo not drawn)	26	
COc1ccc(C[S+]([O-])CC=CSSCc2ccc(F)cc2)cc1 (mixture of isomers)	16	
C=CCSS/C=C/C[S+]([O-])CCCOCc1ccc(OC)cc1 (stereo not drawn)	18	
C=CCSS/C=C\C[S+]([O-])CCCO (stereo not drawn)	38	
